Results reported in ChEMBL document CHEMBL1131169, “Efficacious, orally bioavailable thrombin inhibitors based on 3-aminopyridinone or 3-aminopyrazinone acetamide peptidomimetic templates” (J Med Chem, 1998).

Columns and labels:
[1] = Final plasma concentration after intravenous infusion; type: ADME, cell-free; settings: read-out: Final plasma concentration
[2] = in vitro anticoagulant potency (2x APTT) against Human plasma.; type: functional
Rattus norvegicus [3] = experiment: In vivo antithrombotic activity was measured after intravenous infusion (at 10 ug/kg/min) in rat FeCl3 arterial thrombosis model; 3/6; type: functional
Prothrombin = Prothrombin (Homo sapiens, UniProt P00734); experiment: Inhibitory activity against thrombin (IIa) was determined
Serine protease 1 = Serine protease 1 (Homo sapiens, UniProt P07477); experiment: Inhibitory activity against trypsin was determined
[4] = Area under curve(AUC) value of the compound in dogs at 1 mg/kg dose upon oral administration; type: ADME, organism-based, Canis lupus familiaris; design: dose 1 mg/kg, route oral; settings: dog, in vivo
How it was run: (§1)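 Dogs dosed orally at 1 mg/kg, n = 2 per compound. Plasma drug levels were followed over time to give Cmax (μM), tmax (min), elimination t1/2 (min) and AUC (μM·h).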

Rattus norvegicus [5] = experiment: In vivo antithrombotic activity was measured after intravenous infusion (at 10 ug/kg/min) in rat FeCl3 arterial thrombosis model; 0/6; type: functional
[6] = Maximum plasma concentration in dogs at 1 mg/kg dose upon oral administration; type: ADME, organism-based, Canis lupus familiaris; design: dose 1 mg/kg, route oral; settings: dog; how it was run: as §1
[7] = Half-life in dogs at 1 mg/kg dose upon oral administration; type: ADME, organism-based, Canis lupus familiaris; design: dose 1 mg/kg, route oral; settings: dog, in vivo; how it was run: as §1
[8] = time required for maximum concentration in dogs at 1 mg/kg dose upon oral administration; type: ADME, organism-based, Canis lupus familiaris; design: dose 1 mg/kg, route oral; settings: dog, in vivo; how it was run: as §1
Rattus norvegicus [9] = experiment: In vivo antithrombotic activity was measured after intravenous infusion (at 5 ug/kg/min) in rat FeCl3 arterial thrombosis model;1/6; type: functional
[10] = Final plasma concentration after intravenous infusion at 5 ug/kg/min dose; type: ADME, cell-free; settings: 0.005 mg/kg, read-out: Final plasma concentration
[11] = in vitro anticoagulant potency (2x APTT) against rat plasma.; type: functional
Rattus norvegicus [12] = experiment: In vivo antithrombotic activity was measured after intravenous infusion (at 10 ug/kg/min) in rat FeCl3 arterial thrombosis model; 0/9; type: functional
[13] = Area under curve(AUC) value of the compound; type: ADME
[14] = Half-life in dogs at 0.5 mg/kg dose upon oral administration; type: ADME, organism-based, Canis lupus familiaris; design: dose 0.5 mg/kg, route oral; settings: dog, in vivo
How it was run: (§2)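 Oral dosing at 0.5 mg/kg in dogs (n = 4) with plasma levels followed over time. Reported as Cmax (μM), tmax (min), terminal t1/2 (min) and AUC (μM·h), each given as mean ± spread. The same dogs later received an iv crossover dose at 0.5 mg/kg to estimate oral bioavailability.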

Rattus norvegicus [15] = experiment: In vivo antithrombotic activity was measured after intravenous infusion (at 5 ug/kg/min) in rat FeCl3 arterial thrombosis model; 4/6; type: functional
[16] = time required for maximum concentration in dogs at 0.5 mg/kg dose upon oral administration; type: ADME, organism-based, Canis lupus familiaris; design: dose 0.5 mg/kg, route oral; settings: dog, in vivo; how it was run: as §2
[17] = Area under curve(AUC) value of the compound in dogs at 0.5 mg/kg dose upon oral administration; type: ADME, organism-based; design: dose 0.5 mg/kg, route oral; settings: dog, in vivo; how it was run: as §2
[18] = Maximum plasma concentration in dogs at 0.5 mg/kg dose upon oral administration; type: ADME, organism-based, Canis lupus familiaris; design: dose 0.5 mg/kg, route oral; settings: dog; how it was run: as §2

Chain of Serine protease 1 (P07477 whole entry): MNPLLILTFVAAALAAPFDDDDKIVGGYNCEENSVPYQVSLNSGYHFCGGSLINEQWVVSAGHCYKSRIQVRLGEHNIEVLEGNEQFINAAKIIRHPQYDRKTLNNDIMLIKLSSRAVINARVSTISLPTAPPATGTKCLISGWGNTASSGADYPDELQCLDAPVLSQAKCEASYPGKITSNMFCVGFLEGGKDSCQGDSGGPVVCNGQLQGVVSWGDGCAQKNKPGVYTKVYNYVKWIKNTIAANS

concentration [1] [nM] | Ki (Prothrombin) [nM] | Ki (Serine protease 1) [nM] | Compound | 2x APTT [2] [nM] | other results
224 | 0.35 | 1000 | Cc1cc(N)nc(C)c1CNC(=O)Cn1c(C)cnc(NCCc2ccccc2)c1=O | 420 | Occlusions (Rattus norvegicus [3]): 3
 | 22 | 4800 | Cc1nc(N)ccc1CNC(=O)Cn1c(C)cnc(N[C@@H](C)Cc2ccccc2)c1=O |  | 
 | 8.3 | 1200 | Cc1cnc(NCCc2ccccc2)c(=O)n1CC(=O)NCc1ccc(N)nc1 | 2100 | 
 | 7 | 2100 | Cc1nc(N)ccc1CNC(=O)Cn1c(C)c(Cl)nc(NCCc2ccccc2)c1=O | 5470 | 
 | 24 | 2600 | Cc1nc(N)ccc1CNC(=O)Cn1c(C)cnc(NC(C)(C)Cc2ccccc2)c1=O |  | 
554 | 0.52 | 1500 | Cc1nc(N)ccc1CNC(=O)Cn1c(C)cnc(N[C@H](C)Cc2ccccc2)c1=O | 350 | AUC [4]: 1.85 µM·h; Occlusions (Rattus norvegicus [5]): 0; Cmax [6]: 600 nM; half-life [7]: 2.13 h; Tmax [8]: 0.417 h
586 | 0.5 | 3200 | Cc1nc(N)ccc1CNC(=O)Cn1c(C)ccc(NS(=O)(=O)Cc2ccccc2)c1=O [L-374087] | 210 | Occlusions (Rattus norvegicus [9]): 1; Cmax [6]: 990 nM; half-life [7]: 2.57 h; concentration [10]: 221 nM; 2x APTT [11]: 250 nM; Occlusions (Rattus norvegicus [12]): 0; AUC [13]: 4.42 µM·h; Tmax [8]: 1.25 h
445 | 0.8 | 1800 | Cc1nc(N)ccc1CNC(=O)Cn1c(C)cnc(NCCc2ccccc2)c1=O [L-375378] | 410 | Occlusions (Rattus norvegicus [5]): 0; half-life [14]: 3.85 h; Occlusions (Rattus norvegicus [15]): 4; Tmax [16]: 0.875 h; AUC [17]: 11.2 µM·h; concentration [10]: 238 nM; 2x APTT [11]: 380 nM; Cmax [18]: 1960 nM
